Converted amounts (≈) assume the structure as drawn.
Columns and labels:
Pseudomonas aeruginosa [1] = test: Antibacterial activity against Pseudomonas aeruginosa SA24; format: functional
Outline: (§1)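 Agar dilution MIC on Sensitivity Disk Agar-N with 2-fold serial drug dilutions. Overnight Mueller Hinton broth cultures were diluted to about 10^6 CFU/mL, and 1 µL spots were applied. Plates were incubated 20 h at 37 °C before scoring.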

[2] = AUC (0 to infinity) in mouse at 20 mg/kg, iv administered as bolus dose by band-culture bioassay; settings: in vivo
Staphylococcus aureus [3] = test: Antibacterial activity against methicillin-resistant Staphylococcus aureus SR3626; format: functional
Outline: (§2)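 Agar dilution on Sensitivity Disk Agar-N. Overnight Mueller Hinton broth cultures were diluted to about 10^6 CFU/mL, and 1 µL spots were placed on agar plates holding 2-fold serial dilutions of antibiotic. Plates were incubated 20 h at 37 °C and then MICs were scored.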

[4] = AUC (0 to infinity) in monkey at 20 mg/kg, iv administered as bolus dose by HPLC method; format: ADME, organism-based, Macaca mulatta; design: dose 20 mg/kg, time infinity, route intravenous; settings: rhesus monkey, in vivo
Outline: (§3)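 Three monkeys per group received a single iv bolus of 20 mg/kg (1 mL/kg). Plasma levels were measured by HPLC. AUC0-∞, CLtot and T1/2 came from a 2-compartment fit.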

Staphylococcus aureus [5] = test: Antibacterial activity against Staphylococcus aureus SMITH; format: functional; outline: as §1
[6] = Half life in mouse at 20 mg/kg, iv administered as bolus dose by band-culture bioassay; settings: in vivo
Pseudomonas aeruginosa [7] = test: Antibacterial activity against Pseudomonas aeruginosa PAO1; format: functional; outline: as §1
Staphylococcus aureus [8] = test: Antibacterial activity against methicillin-resistant Staphylococcus aureus SR2030; format: functional; outline: as §2
[9] = Half life in monkey at 20 mg/kg, iv administered as bolus dose by HPLC method; format: ADME, organism-based, Macaca mulatta; settings: rhesus monkey, in vivo; outline: as §3
Escherichia coli [10] = test: Antibacterial activity against Escherichia coli NIHJ JC-2; format: functional; outline: as §1
Streptococcus pneumoniae [11] = test: Antibacterial activity against penicillin-susceptible Streptococcus pneumoniae SR16605 after 20 hrs by agar dilution method; format: functional; settings: SR16605, 20 h; outline: as §2
[12] = Total clearance in monkey at 20 mg/kg, iv administered as bolus dose by HPLC method; format: ADME, organism-based, Macaca mulatta; settings: rhesus monkey, in vivo; outline: as §3
Streptococcus pneumoniae [13] = test: Antibacterial activity against penicillin-resistant Streptococcus pneumoniae SR16754 infected in sc dosed mouse assessed as protection against bacterial infection by measuring increase in mouse survival administered 1 and 5 hrs post infection measured after 7 days; format: functional
Outline: (§4)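 Mouse septicemia model in six-week-old male Jcl:ICR mice (19 to 25 g). Mice were infected intraperitoneally with 0.5 mL of S. pneumoniae suspension in hog mucin. Compound was given subcutaneously 1 and 5 h after infection. Mortality was recorded over 7 days, and ED50 with 90% confidence limits was derived by the logit method.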

Streptococcus pneumoniae [14] = test: Antibacterial activity against penicillin-resistant Streptococcus pneumoniae SR16675 after 20 hrs by agar dilution method; format: functional; settings: SR16675, 20 h; outline: as §2
[15] = Total clearance in mouse at 20 mg/kg, iv administered as bolus dose by band-culture bioassay; settings: in vivo
Haemophilus influenzae [16] = test: Antibacterial activity against beta-lactamase non-producing penicillin-resistant Haemophilus influenzae SR11435 after 20 hrs by agar dilution method; format: functional; settings: SR11435, 20 h; outline: as §2
Haemophilus influenzae [17] = test: Antibacterial activity against beta-lactamase non-producing penicillin-resistant Haemophilus influenzae SR24106 after 20 hrs by agar dilution method; format: functional; settings: SR24106, 20 h; outline: as §2
Moraxella catarrhalis = test: Antibacterial activity against Moraxella catarrhalis SR24290 after 20 hrs by agar dilution method; format: functional; settings: SR24290, 20 h; outline: as §1
Staphylococcus aureus [18] = test: Antibacterial activity against Staphylococcus aureus SMITH after 20 hrs by agar dilution method; format: functional; outline: as §1
Streptococcus pneumoniae [19] = test: Antibacterial activity against penicillin-susceptible Streptococcus pneumoniae SR16605 infected in sc dosed mouse assessed as protection against bacterial infection by measuring increase in mouse survival administered 1 and 5 hrs post infection measured after 7 days; format: functional; outline: as §4
[20] = Protein binding in cynomolgus monkey plasma after 30 mins by ultra-filtration method; format: ADME, cell-free, Macaca fascicularis; settings: read-out: PPB (converted)
Outline: (§5)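 Mouse or monkey plasma was adjusted to pH 7 with CO2 and spiked with compound to a final 10 µg/ml. It was incubated 30 min at 37 °C, then ultrafiltered by centrifugation at 3200 rpm for 30 min at 25 °C. Free drug in the filtrate was measured by bioassay to give the bound fraction.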

Escherichia coli [21] = test: Antibacterial activity against Escherichia coli NIHJ JC-2 after 20 hrs by agar dilution method; format: functional; settings: NIHJ JC-2, 20 h; outline: as §1
[22] = Protein binding in ICR mouse plasma after 30 mins by ultra-filtration method; format: ADME, cell-free; settings: read-out: PPB (converted); outline: as §5
Streptococcus pneumoniae [23] = test: Antibacterial activity against penicillin-resistant Streptococcus pneumoniae SR16754 after 20 hrs by agar dilution method; format: functional; settings: SR16754, 20 h; outline: as §2
Streptococcus pneumoniae [24] = test: Antibacterial activity against penicillin-resistant Streptococcus pneumoniae SR16750 after 20 hrs by agar dilution method; format: functional; settings: SR16750, 20 h; outline: as §2
Streptococcus pneumoniae [25] = test: Potency index, ratio of Ceftriaxone MIC to compound MIC for penicillin-susceptible Streptococcus pneumoniae SR16605; format: functional

Row | Structure (SMILES) | MIC (Pseudomonas aeruginosa [1]) [µg/mL] | AUC(0-inf) [2] [ng·h/mL] | MIC (Staphylococcus aureus [3]) [µg/mL] | AUC [4] [ng·h/mL] | MIC (Staphylococcus aureus [5]) [µg/mL] | half-life [6] [min] | MIC (Pseudomonas aeruginosa [7]) [µg/mL] | MIC (Staphylococcus aureus [8]) [µg/mL] | half-life [9] [min] | MIC (Escherichia coli [10]) [µg/mL] | clearance [12] [mL/min/kg] | MIC (Streptococcus pneumoniae [14]) [µg/mL] | clearance [15] [mL/min/kg] | MIC (Haemophilus influenzae [16]) [µg/mL] | MIC (Haemophilus influenzae [17]) [µg/mL] | MIC (Moraxella catarrhalis) [µg/mL] | MIC (Staphylococcus aureus [18]) [µg/mL] | fraction unbound at 0.5 h [20] | MIC (Escherichia coli [21]) [µg/mL] | fraction unbound at 0.5 h [22] | also measured
1 | CCO/N=C(\C(=O)N[C@@H]1C(=O)N2C(C(=O)[O-])=C(C[n+]3ccc(-c4c[nH]c(C(=O)NC#N)c4)cc3)CS[C@H]12)c1nsc(N)n1 | 0.4 (≈ 0.642 µM) | 27300 | 12.5 (≈ 20.1 µM) | 22000 | 1.6 (≈ 2.57 µM) | 24 | 0.8 (≈ 1.28 µM) | 12.5 (≈ 20.1 µM) | 120 | 0.1 (≈ 0.161 µM) | – | – | – | – | – | – | – | – | – | – | –
2 | CO/N=C(\C(=O)N[C@@H]1C(=O)N2C(C(=O)[O-])=C(C[n+]3ccn4ncccc43)CS[C@H]12)c1nsc(N)n1 [CEFOZOPRAN] | 0.4 (≈ 0.776 µM) | 30300 | 50 (≈ 97 µM) | 15000 | 0.8 (≈ 1.55 µM) | 24 | 0.8 (≈ 1.55 µM) | 12.5 (≈ 24.2 µM) | 72 | 0.05 (≈ 0.097 µM) | – | – | – | – | – | – | – | – | – | – | –
3 | CCO/N=C(\C(=O)N[C@@H]1C(=O)N2C(C(=O)[O-])=C(C[n+]3ccc(-c4cc[nH]c4)cc3)CS[C@H]12)c1nsc(N)n1 | 0.8 (≈ 1.44 µM) | – | 6.3 (≈ 11.4 µM) | – | 0.4 (≈ 0.721 µM) | – | 0.8 (≈ 1.44 µM) | 1.6 (≈ 2.88 µM) | – | 0.02 (≈ 0.0361 µM) | – | – | – | – | – | – | – | – | – | – | –
4 | CCO/N=C(\C(=O)N[C@@H]1C(=O)N2C(C(=O)[O-])=C(C[n+]3ccc(-c4c[nH]c(C(=O)O)c4)cc3)CS[C@H]12)c1nsc(N)n1 | 0.8 (≈ 1.34 µM) | – | 25 (≈ 41.8 µM) | – | 3.1 (≈ 5.18 µM) | – | 0.8 (≈ 1.34 µM) | 12.5 (≈ 20.9 µM) | – | 0.05 (≈ 0.0835 µM) | – | – | – | – | – | – | – | – | – | – | –
5 | CO/N=C(\C(=O)N[C@@H]1C(=O)N2C(C(=O)O)=C(CSc3nc(=O)c(=O)[nH]n3C)CS[C@H]12)c1csc(N)n1 [CEFTRIAXONE] | – | 60800 | – | 21900 | – | 38.4 | – | – | 117 | – | 0.77 | 1 (≈ 1.8 µM) | 5.49 | 0.125 (≈ 0.225 µM) | 0.25 (≈ 0.451 µM) | 1 (≈ 1.8 µM) | 2 (≈ 3.61 µM) | 0.05 | 0.125 (≈ 0.225 µM) | 0.06 | MIC (Streptococcus pneumoniae [11]): 0.016 µg/mL (≈ 0.0289 µM); ED50 (Streptococcus pneumoniae [13]): 5.65 mg/kg; ED50 (Streptococcus pneumoniae [19]): 0.11 mg/kg; MIC (Streptococcus pneumoniae [23]): 1 µg/mL (≈ 1.8 µM); MIC (Streptococcus pneumoniae [24]): 2 µg/mL (≈ 3.61 µM)
6 | CCO/N=C(\C(=O)N[C@@H]1C(=O)N2C(C(=O)[O-])=C(/C=C/C[n+]3ccc(-c4nc(/C([O-])=N/C#N)cs4)cc3)CS[C@H]12)c1csc(N)n1.[Na+] | – | 20900 | – | 37500 | – | 40.2 | – | – | 233 | – | 0.49 | 0.25 | 16 | 0.031 | 0.063 | 1 | 0.5 | 0.27 | 0.063 | 0.81 | MIC (Streptococcus pneumoniae [11]): 0.008 µg/mL; ED50 (Streptococcus pneumoniae [13]): 0.71 mg/kg; ED50 (Streptococcus pneumoniae [19]): 0.017 mg/kg; MIC (Streptococcus pneumoniae [23]): 0.25 µg/mL; MIC (Streptococcus pneumoniae [24]): 0.25 µg/mL; Ratio (Streptococcus pneumoniae [25]): 2 - 3
7 | CCO/N=C(\C(=O)N[C@@H]1C(=O)N2C(C(=O)[O-])=C(/C=C/C[n+]3ccc(/C([O-])=N/C#N)cc3)CS[C@H]12)c1csc(N)n1.[Na+] | – | 14600 | – | 9700 | – | 43.2 | – | – | 73.2 | – | 1.84 | 0.25 | 22.9 | 0.063 | 0.125 | 1 | 0.5 | 0.59 | 0.25 | 0.92 | MIC (Streptococcus pneumoniae [24]): 0.5 µg/mL
